According to ChEMBL document CHEMBL2429791, “Preparation of asymmetric urea derivatives that target prostate-specific membrane antigen for SPECT imaging” (J Med Chem, 2013):

Tests used:
Type in all cases: ADME, organism-based
LNCaP [1] = experiment: Biodistribution in LNCAP cells in C.B.-17/Icr +/+ Jcl mouse xenografted with human LNCAP and PC3 cells at 25.9 MBq, iv after 30 mins; details: in vivo, 0.5 h
In short: (§1)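 ¹²⁵I-labelled tracer given iv by tail vein to mice (22–24 g) bearing LNCaP (left shoulder) and PC-3 (right shoulder) xenografts of about 5–10 mm, grown from 1–5 × 10⁶ cells in 1:1 Matrigel. n=4 per time point; decapitated at 2 min, 30 min, 1, 3, 6 h. Tissues weighed and counted; uptake as %ID/g, mean ± SD.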

Liver [2] = experiment: Drug excretion in C.B.-17/Icr […] Jcl mouse liver xenografted with human LNCAP and PC3 cells at 25.9 MBq, iv; details: in vivo
LNCaP [3] = experiment: Biodistribution in LNCAP cells in C.B.-17/Icr +/+ Jcl mouse xenografted with human LNCAP and PC3 cells at 25.9 MBq, iv after 6 hrs; details: in vivo; in short: as §1
PC-3 [4] = experiment: Biodistribution in PC3 cells in C.B.-17/Icr +/+ Jcl mouse xenografted with human LNCAP and PC3 cells at 25.9 MBq, iv after 3 hrs; details: in vivo; in short: as §1
[5] = Ratio of drug level in human LNCAP cells xenografted in C.B.-17/Icr +/+ Jcl mouse to blood of C.B.-17/Icr +/+ Jcl mouse xenografted with human LNCAP and PC3 cells at 25.9 MBq, iv after 1 hr; details: LNCAP tumour xenograft relative to blood
In short: (§2)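 Tumor-to-blood and tumor-to-muscle ratios were calculated from %ID/g values in ¹²⁵I-tracer biodistribution in LNCaP/PC-3 xenografted mice. Tail-vein dosing, n=4 per time point, sacrifice at 2 min, 30 min, 1, 3 or 6 h.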

PC-3 [6] = experiment: Biodistribution in PC3 cells in C.B.-17/Icr +/+ Jcl mouse xenografted with human LNCAP and PC3 cells at 25.9 MBq, iv after 1 hr; details: in vivo; in short: as §1
Lung = experiment: Biodistribution in lung of C.B.-17/Icr +/+ Jcl mouse xenografted with human LNCAP and PC3 cells at 25.9 MBq, iv after 3 hrs; details: in vivo
In short: (§3)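 Radioiodinated (¹²⁵I) tracer given by tail-vein injection to mice bearing LNCaP (left shoulder) and PC-3 (right shoulder) xenografts, 22–24 g, grown to about 5–10 mm. Groups of n=4 were decapitated at 2 min, 30 min, 1 h, 3 h or 6 h. Tissues were weighed and counted, and uptake was expressed as %ID/g (mean ± SD).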

Blood [7] = experiment: Biodistribution in blood of C.B.-17/Icr +/+ Jcl mouse xenografted with human LNCAP and PC3 cells at 25.9 MBq, iv after 6 hrs; details: in vivo; in short: as §1
Muscle tissue [8] = experiment: Biodistribution in muscle of C.B.-17/Icr +/+ Jcl mouse xenografted with human LNCAP and PC3 cells at 25.9 MBq, iv after 3 hrs; details: in vivo; in short: as §3
Heart [9] = experiment: Biodistribution in heart of C.B.-17/Icr +/+ Jcl mouse xenografted with human LNCAP and PC3 cells at 25.9 MBq, iv after 3 hrs; details: in vivo; in short: as §1
Intestine [10] = experiment: Biodistribution in intestine of C.B.-17/Icr +/+ Jcl mouse xenografted with human LNCAP and PC3 cells at 25.9 MBq, iv after 30 mins; details: in vivo, 0.5 h; in short: as §1
Liver [11] = experiment: Biodistribution in liver of C.B.-17/Icr […] Jcl mouse xenografted with human LNCAP and PC3 cells at 25.9 MBq, iv after 30 mins; details: in vivo, 0.5 h; in short: as §1
Nucleic Acid [12] = experiment: Ratio of drug level in human LNCAP cells xenografted in C.B.-17/Icr +/+ Jcl mouse to muscle of C.B.-17/Icr +/+ Jcl mouse xenografted with human LNCAP and PC3 cells at 25.9 MBq, iv after 3 hrs; details: in vivo; in short: as §2
Nucleic Acid [13] = experiment: Ratio of drug level in human PC3 cells xenografted in C.B.-17/Icr +/+ Jcl mouse to muscle of C.B.-17/Icr +/+ Jcl mouse xenografted with human LNCAP and PC3 cells at 25.9 MBq, iv after 3 hrs; details: in vivo
In short: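 Mice (22–24 g) carried PC-3 (right shoulder) and LNCaP (left shoulder) tumors, raised by injecting 1–5 × 10⁶ cells in 1:1 PBS/Matrigel and used at about 5–10 mm diameter. [¹²⁵I]-tracer was given via the tail vein, n=4 per time point, and mice were decapitated at 2 min, 30 min, 1, 3 or 6 h. Tissues were weighed and γ-counted as %ID/g. Tumor/blood and tumor/muscle ratios were taken from %ID/g, mean ± SD.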

Stomach = experiment: Biodistribution in stomach of C.B.-17/Icr +/+ Jcl mouse xenografted with human LNCAP and PC3 cells at 25.9 MBq, iv after 6 hrs; details: in vivo; in short: as §3
LNCaP [14] = experiment: Biodistribution in LNCAP cells in C.B.-17/Icr +/+ Jcl mouse xenografted with human LNCAP and PC3 cells at 25.9 MBq, iv after 3 hrs; details: in vivo; in short: as §1
Spleen [15] = experiment: Biodistribution in spleen of C.B.-17/Icr +/+ Jcl mouse xenografted with human LNCAP and PC3 cells at 25.9 MBq, iv after 1 hr; details: in vivo; in short: as §3
Spleen [16] = experiment: Biodistribution in spleen of C.B.-17/Icr +/+ Jcl mouse xenografted with human LNCAP and PC3 cells at 25.9 MBq, iv after 2 mins; details: in vivo; in short: as §3
Liver [17] = experiment: Biodistribution in liver of C.B.-17/Icr […] Jcl mouse xenografted with human LNCAP and PC3 cells at 25.9 MBq, iv after 6 hrs; details: in vivo; in short: as §1
Liver [18] = experiment: Biodistribution in liver of C.B.-17/Icr […] Jcl mouse xenografted with human LNCAP and PC3 cells at 25.9 MBq, iv after 2 mins; details: in vivo; in short: as §1
Heart [19] = experiment: Biodistribution in heart of C.B.-17/Icr +/+ Jcl mouse xenografted with human LNCAP and PC3 cells at 25.9 MBq, iv after 30 mins; details: in vivo, 0.5 h; in short: as §1
Blood [20] = experiment: Biodistribution in blood of C.B.-17/Icr scid/scid Jcl mouse xenografted with human LNCAP and PC3 cells at 25.9 MBq, iv after 30 mins; details: in vivo, 0.5 h
Nucleic Acid [21] = experiment: Ratio of drug level in human LNCAP cells xenografted in C.B.-17/Icr +/+ Jcl mouse to muscle of C.B.-17/Icr +/+ Jcl mouse xenografted with human LNCAP and PC3 cells at 25.9 MBq, iv after 1 hr; details: in vivo; in short: as §2
Muscle tissue [22] = experiment: Biodistribution in muscle of C.B.-17/Icr +/+ Jcl mouse xenografted with human LNCAP and PC3 cells at 25.9 MBq, iv after 6 hrs; details: in vivo; in short: as §3
Intestine [23] = experiment: Biodistribution in intestine of C.B.-17/Icr +/+ Jcl mouse xenografted with human LNCAP and PC3 cells at 25.9 MBq, iv after 1 hr; details: in vivo; in short: as §1
Blood [24] = experiment: Biodistribution in blood of C.B.-17/Icr scid/scid Jcl mouse xenografted with human LNCAP and PC3 cells at 25.9 MBq, iv after 2 mins; details: in vivo

Drug uptake (LNCaP [1]): 9.5 % ID/g
Drug excretion (Liver [2]): Active
Drug uptake (LNCaP [3]): 6.7 % ID/g
Drug uptake (PC-3 [4]): 0.3 % ID/g
Kp at 1 h [5]: 6.9
Drug uptake (PC-3 [6]): 0.7 % ID/g
Drug uptake (Lung): 1.2 % ID/g
Drug uptake (Blood [7]): 0.5 % ID/g
Drug uptake (Muscle tissue [8]): 0.2 % ID/g
Drug uptake (Heart [9]): 0.7 % ID/g
Drug uptake (Intestine [10]): 11.2 % ID/g
Drug uptake (Liver [11]): 13.7 % ID/g
Ratio (Nucleic Acid [12]): 49.4
Ratio (Nucleic Acid [13]): 1.5
Drug uptake (Stomach): 0.7 %ID
Drug uptake (LNCaP [14]): 9.5 % ID/g
Drug uptake (Spleen [15]): 36.5 % ID/g
Drug uptake (Spleen [16]): 12.5 % ID/g
Drug uptake (Liver [17]): 4.5 % ID/g
Drug uptake (Liver [18]): 22.5 % ID/g
Drug uptake (Heart [19]): 2.1 % ID/g
Drug uptake (Blood [20]): 1.5 % ID/g
Ratio (Nucleic Acid [21]): 15.5
Drug uptake (Muscle tissue [22]): 0.1 % ID/g
Drug uptake (Intestine [23]): 16.5 % ID/g
Drug uptake (Blood [24]): 8.9 % ID/g
Compound: O=C(O)CC[C@H](NC(=O)N[C@@H](CSC1CC(=O)N(CCCC[C@H](NC(=O)CNC(=O)c2cccc([125I])c2)C(=O)O)C1=O)C(=O)O)C(=O)O (stereo partly specified)
